Measured values from ChEMBL document CHEMBL2311296, “Discovery of a potent and isoform-selective targeted covalent inhibitor of the lipid kinase PI3Kα” (J Med Chem, 2013).
The source made the active and inactive calls. No cut-off for these calls is given here.

Tests used:
[1] = biological target: Phosphatidylinositol 4-phosphate 3-kinase C2 domain-containing subunit alpha (Homo sapiens, UniProt O00443); assay: Inhibition of PI3KC2A (unknown origin) by ADP-GLO assay
Summary of the method: (§1)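 Reaction Biology panel using ADP-Glo format at 10 μM ATP. Substrate was sphingosine for SPHK1 and SPHK2, and phosphatidylinositol for the other enzymes.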

[2] = biological target: T1, Phosphatidylinositol 4,5-bisphosphate 3-kinase catalytic subunit delta isoform (Homo sapiens, UniProt O00329); assay: Inhibition of PI3Kdelta (unknown origin) by HTRF assay
T1 sequence (O00329 whole entry): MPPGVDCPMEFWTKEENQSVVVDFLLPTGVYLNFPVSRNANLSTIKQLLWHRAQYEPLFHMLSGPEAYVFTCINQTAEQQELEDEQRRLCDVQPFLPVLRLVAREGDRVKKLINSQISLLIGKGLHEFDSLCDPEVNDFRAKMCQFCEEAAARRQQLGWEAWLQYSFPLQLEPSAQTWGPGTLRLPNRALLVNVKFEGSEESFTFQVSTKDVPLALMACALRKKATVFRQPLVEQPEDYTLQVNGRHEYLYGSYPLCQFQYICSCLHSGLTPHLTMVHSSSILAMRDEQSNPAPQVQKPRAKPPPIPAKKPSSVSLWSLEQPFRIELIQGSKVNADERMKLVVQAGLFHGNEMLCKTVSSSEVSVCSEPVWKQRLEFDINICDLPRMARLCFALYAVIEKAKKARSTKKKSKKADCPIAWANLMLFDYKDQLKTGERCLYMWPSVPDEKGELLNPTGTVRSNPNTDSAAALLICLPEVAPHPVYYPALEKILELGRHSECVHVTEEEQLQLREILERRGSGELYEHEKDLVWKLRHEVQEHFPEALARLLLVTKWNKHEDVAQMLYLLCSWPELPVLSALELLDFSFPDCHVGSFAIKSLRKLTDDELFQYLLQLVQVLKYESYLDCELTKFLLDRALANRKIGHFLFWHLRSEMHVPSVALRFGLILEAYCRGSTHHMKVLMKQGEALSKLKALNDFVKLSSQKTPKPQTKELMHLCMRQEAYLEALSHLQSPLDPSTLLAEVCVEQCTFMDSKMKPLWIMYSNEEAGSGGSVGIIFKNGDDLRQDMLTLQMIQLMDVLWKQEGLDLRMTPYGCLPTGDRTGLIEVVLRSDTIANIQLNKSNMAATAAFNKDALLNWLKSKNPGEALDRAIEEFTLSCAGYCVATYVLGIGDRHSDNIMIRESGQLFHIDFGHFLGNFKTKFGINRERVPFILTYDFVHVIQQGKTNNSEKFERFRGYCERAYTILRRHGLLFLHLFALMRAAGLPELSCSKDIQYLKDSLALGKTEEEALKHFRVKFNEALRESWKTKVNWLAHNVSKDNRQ

[3] = biological target: Phosphatidylinositol 4,5-bisphosphate 3-kinase catalytic subunit alpha isoform (Homo sapiens) (UniProt P42336); conditions: SK-OV-3, 500 nM
Plasma = assay: Plasma protein binding in human albumin-depleted plasma after 1 to 3 hrs by MALDI TOF/TOF mass spectrometry; type: ADME, cell-free
Summary of the method: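 Human plasma albumin-depleted, not fully, and diluted to 1 mg/mL. A 10 mM DMSO compound stock diluted 1:10 into it; incubated at 37 °C for 1 or 3 h. Samples desalted on C4 tips and analysed by MALDI TOF/TOF (sinapinic acid matrix, ovalbumin internal standard) for mass shifts.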

[4] = biological target: T2, Phosphatidylinositol 4,5-bisphosphate 3-kinase catalytic subunit beta isoform (Homo sapiens, UniProt P42338); assay: Binding affinity to human PI3Kbeta after 1 hr by MALDI TOF/TOF mass spectrometry
Summary of the method: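 Compound incubated with recombinant PI3K isoform enzyme at a 10:1 compound-to-enzyme molar ratio, room temperature, 1 h; covalent adduct formation read by mass spectrometry.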
Target sequence in this assay (P42338 whole entry, looked up, canonical isoform): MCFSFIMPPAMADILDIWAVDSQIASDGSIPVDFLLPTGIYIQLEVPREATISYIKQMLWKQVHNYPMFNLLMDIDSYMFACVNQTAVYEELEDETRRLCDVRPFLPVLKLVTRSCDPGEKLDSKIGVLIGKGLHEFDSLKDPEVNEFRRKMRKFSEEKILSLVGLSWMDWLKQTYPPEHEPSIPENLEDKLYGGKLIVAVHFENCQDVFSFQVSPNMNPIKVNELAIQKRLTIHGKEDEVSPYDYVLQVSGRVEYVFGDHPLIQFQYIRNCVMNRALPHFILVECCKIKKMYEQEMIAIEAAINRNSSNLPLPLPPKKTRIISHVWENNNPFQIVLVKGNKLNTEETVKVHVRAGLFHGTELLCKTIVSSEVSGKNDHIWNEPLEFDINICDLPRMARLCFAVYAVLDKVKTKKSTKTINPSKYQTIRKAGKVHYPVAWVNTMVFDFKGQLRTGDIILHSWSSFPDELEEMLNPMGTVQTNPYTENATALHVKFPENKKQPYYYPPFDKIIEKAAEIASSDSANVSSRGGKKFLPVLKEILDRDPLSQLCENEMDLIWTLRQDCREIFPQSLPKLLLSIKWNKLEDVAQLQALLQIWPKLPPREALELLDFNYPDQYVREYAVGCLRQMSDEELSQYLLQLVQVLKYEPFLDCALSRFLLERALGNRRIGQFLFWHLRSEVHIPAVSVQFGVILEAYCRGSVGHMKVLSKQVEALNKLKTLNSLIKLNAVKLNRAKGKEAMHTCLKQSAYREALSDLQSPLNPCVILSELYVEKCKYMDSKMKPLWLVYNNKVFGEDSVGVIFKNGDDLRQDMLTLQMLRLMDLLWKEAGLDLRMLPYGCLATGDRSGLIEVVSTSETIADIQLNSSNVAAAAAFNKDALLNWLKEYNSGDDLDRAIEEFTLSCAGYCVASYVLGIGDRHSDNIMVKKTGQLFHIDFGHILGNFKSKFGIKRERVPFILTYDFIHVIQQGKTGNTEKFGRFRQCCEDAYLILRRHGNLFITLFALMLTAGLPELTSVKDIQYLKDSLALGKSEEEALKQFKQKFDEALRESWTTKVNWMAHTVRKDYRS

MCF7 = assay: Growth inhibition of human MCF7 cells assessed as cell viability after 96 hrs by Cell Titre Glo assay; type: functional; conditions: MCF7, 96 h
[5] = biological target: Phosphatidylinositol 3-kinase catalytic subunit type 3 (Homo sapiens, UniProt Q8NEB9); assay: Inhibition of PI3KC3 (unknown origin) by ADP-GLO assay; summary of the method: as §1
Mus musculus [6] = assay: In vivo inhibition of PI3Kalpha in nude nu/nu mouse assessed as free P110alpha levels at 100 mg/kg, ip qd administered for 5 consecutive days measured 1 to 4 hrs post last dose by immunoblot method; type: functional, organism-based; set-up: dose 100 mg/kg
Summary of the method: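 Female nu/nu mice (n = 3/group) dosed ip at 100 mg/kg once daily for 5 days. Spleens harvested 1, 4 and 24 h after the last dose and homogenized. Lysate (150 μg protein) incubated with a biotinylated covalent probe at 1 μM for 1 h at RT, then immunoprecipitated with anti-p110α overnight at 4 °C. Immunoblot: streptavidin signal normalized to total p110α, expressed as % of vehicle.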

[7] = biological target: Phosphatidylinositol 4-kinase beta (Homo sapiens, UniProt Q9UBF8); assay: Inhibition of PI4Kbeta (unknown origin) by ADP-GLO assay; summary of the method: as §1
SK-OV-3 = assay: Growth inhibition of human SKOV3 cells assessed as cell viability after 96 hrs by Cell Titre Glo assay; type: functional; conditions: SK-OV-3, 96 h
[8] = biological target: Phosphatidylinositol 4-kinase alpha (Homo sapiens, UniProt P42356); assay: Inhibition of PI4Kalpha (unknown origin) by ADP-GLO assay; summary of the method: as §1
[9] = biological target: Phosphatidylinositol 4,5-bisphosphate 3-kinase catalytic subunit gamma isoform (Homo sapiens, UniProt P48736); assay: Inhibition of PI3Kgamma (unknown origin) by HTRF assay
Summary of the method: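 Contract lab panel, end-point HTRF format with phosphatidylinositol 4,5-bisphosphate as substrate and 10 μM ATP. Ten-point curve, 3-fold serial dilutions starting at 1 μM. Reported as an apparent IC50 (IC50App).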

Mus musculus [10] = assay: In vivo inhibition of PI3Kalpha in nude nu/nu mouse spleen assessed as inhibition of Akt Ser473 phosphorylation at 100 mg/kg, ip qd administered for 5 consecutive days measured 1 to 4 hrs post last dose by immunoblotting method; type: functional, organism-based; set-up: dose 100 mg/kg
Summary of the method: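 Female nu/nu mice (n = 3/group) dosed ip at 100 mg/kg once daily for 5 days. Spleens collected 1, 4 and 24 h post last dose, frozen, then homogenized in extraction buffer with protease and phosphatase inhibitors. Lysates immunoblotted for P-Akt Ser473.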

Sphingosine kinase 2 = biological target: T3, Sphingosine kinase 2 (Homo sapiens, UniProt Q9NRA0); assay: Inhibition of SPHK2 (unknown origin) by ADP-GLO assay; summary of the method: as §1
T3 sequence (Q9NRA0 whole entry): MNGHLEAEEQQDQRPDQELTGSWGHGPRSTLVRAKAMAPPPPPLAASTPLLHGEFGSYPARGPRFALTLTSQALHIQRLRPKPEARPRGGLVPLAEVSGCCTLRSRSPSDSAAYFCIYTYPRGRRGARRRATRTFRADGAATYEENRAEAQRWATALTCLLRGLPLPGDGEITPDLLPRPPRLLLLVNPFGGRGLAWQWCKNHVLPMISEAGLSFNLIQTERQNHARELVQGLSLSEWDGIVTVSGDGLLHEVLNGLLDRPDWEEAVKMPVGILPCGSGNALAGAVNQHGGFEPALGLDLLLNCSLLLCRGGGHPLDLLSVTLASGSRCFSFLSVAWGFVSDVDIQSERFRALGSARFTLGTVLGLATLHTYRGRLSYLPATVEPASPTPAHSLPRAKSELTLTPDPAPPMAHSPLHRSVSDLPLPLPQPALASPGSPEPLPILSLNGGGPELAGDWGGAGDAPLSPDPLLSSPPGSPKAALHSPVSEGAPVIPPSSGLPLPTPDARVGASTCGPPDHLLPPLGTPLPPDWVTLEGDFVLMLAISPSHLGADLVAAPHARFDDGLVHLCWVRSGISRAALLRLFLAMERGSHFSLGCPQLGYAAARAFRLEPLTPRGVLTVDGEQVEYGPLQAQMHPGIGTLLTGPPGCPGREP

[11] = biological target: T2, Phosphatidylinositol 4,5-bisphosphate 3-kinase catalytic subunit beta isoform; assay: Inhibition of PI3Kbeta (unknown origin) by HTRF assay
Summary of the method: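 PI3Kβ tested in a 10-concentration curve, 3-fold serial dilution starting at 1 μM, at 10 μM ATP. Substrate phosphatidylinositol 4,5-bisphosphate, HTRF read-out. Value reported as apparent IC50 from an end-point assay.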
Target sequence in this assay (P42338 whole entry, canonical isoform): as the sequence (P42338 whole entry, looked up, canonical isoform) above

Sphingosine kinase 1 = Sphingosine kinase 1 (Homo sapiens, UniProt Q9NYA1); assay: Inhibition of SPHK1 (unknown origin) by ADP-GLO assay; summary of the method: as §1
[12] = biological target: Phosphatidylinositol 4,5-bisphosphate 3-kinase catalytic subunit alpha isoform (Homo sapiens) (UniProt P42336); conditions: SK-OV-3, 500 nM; remark: listed apart in the source
[13] = biological target: Phosphatidylinositol 4,5-bisphosphate 3-kinase catalytic subunit alpha isoform (Homo sapiens) (UniProt P42336); conditions: SK-OV-3, 1 to 1000 nM

Phosphatidylinositol 4,5-bisphosphate 3-kinase catalytic subunit alpha isoform (Homo sapiens), sequence (P42336 whole entry, canonical isoform): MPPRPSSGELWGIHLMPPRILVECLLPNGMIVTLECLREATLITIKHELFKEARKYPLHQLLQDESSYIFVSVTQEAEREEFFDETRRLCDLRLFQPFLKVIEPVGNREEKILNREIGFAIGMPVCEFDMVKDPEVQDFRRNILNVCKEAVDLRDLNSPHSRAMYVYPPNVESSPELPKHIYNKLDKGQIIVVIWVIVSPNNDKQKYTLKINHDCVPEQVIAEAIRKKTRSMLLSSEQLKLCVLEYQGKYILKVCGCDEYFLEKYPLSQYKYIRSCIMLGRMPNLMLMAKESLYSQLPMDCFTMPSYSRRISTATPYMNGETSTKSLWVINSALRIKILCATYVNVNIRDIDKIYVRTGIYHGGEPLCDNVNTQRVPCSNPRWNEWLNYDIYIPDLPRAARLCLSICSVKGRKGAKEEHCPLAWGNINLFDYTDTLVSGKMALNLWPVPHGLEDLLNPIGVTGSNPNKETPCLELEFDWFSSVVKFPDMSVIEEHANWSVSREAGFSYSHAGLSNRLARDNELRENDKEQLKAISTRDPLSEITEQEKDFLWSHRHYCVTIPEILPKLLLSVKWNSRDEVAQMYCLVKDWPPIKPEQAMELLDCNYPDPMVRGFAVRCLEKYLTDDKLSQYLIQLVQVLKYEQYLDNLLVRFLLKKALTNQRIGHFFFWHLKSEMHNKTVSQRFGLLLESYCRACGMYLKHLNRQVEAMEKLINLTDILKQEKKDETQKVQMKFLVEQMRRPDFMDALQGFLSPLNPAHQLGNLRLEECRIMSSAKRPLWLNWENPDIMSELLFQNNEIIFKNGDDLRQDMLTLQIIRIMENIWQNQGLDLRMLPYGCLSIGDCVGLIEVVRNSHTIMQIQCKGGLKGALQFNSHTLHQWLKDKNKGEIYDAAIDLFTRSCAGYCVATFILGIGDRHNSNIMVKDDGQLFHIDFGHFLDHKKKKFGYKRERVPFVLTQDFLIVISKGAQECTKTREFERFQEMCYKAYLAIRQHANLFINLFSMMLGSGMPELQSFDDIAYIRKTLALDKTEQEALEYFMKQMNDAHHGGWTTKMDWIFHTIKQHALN
Phosphatidylinositol 4-kinase alpha, sequence (P42356 whole entry, canonical isoform): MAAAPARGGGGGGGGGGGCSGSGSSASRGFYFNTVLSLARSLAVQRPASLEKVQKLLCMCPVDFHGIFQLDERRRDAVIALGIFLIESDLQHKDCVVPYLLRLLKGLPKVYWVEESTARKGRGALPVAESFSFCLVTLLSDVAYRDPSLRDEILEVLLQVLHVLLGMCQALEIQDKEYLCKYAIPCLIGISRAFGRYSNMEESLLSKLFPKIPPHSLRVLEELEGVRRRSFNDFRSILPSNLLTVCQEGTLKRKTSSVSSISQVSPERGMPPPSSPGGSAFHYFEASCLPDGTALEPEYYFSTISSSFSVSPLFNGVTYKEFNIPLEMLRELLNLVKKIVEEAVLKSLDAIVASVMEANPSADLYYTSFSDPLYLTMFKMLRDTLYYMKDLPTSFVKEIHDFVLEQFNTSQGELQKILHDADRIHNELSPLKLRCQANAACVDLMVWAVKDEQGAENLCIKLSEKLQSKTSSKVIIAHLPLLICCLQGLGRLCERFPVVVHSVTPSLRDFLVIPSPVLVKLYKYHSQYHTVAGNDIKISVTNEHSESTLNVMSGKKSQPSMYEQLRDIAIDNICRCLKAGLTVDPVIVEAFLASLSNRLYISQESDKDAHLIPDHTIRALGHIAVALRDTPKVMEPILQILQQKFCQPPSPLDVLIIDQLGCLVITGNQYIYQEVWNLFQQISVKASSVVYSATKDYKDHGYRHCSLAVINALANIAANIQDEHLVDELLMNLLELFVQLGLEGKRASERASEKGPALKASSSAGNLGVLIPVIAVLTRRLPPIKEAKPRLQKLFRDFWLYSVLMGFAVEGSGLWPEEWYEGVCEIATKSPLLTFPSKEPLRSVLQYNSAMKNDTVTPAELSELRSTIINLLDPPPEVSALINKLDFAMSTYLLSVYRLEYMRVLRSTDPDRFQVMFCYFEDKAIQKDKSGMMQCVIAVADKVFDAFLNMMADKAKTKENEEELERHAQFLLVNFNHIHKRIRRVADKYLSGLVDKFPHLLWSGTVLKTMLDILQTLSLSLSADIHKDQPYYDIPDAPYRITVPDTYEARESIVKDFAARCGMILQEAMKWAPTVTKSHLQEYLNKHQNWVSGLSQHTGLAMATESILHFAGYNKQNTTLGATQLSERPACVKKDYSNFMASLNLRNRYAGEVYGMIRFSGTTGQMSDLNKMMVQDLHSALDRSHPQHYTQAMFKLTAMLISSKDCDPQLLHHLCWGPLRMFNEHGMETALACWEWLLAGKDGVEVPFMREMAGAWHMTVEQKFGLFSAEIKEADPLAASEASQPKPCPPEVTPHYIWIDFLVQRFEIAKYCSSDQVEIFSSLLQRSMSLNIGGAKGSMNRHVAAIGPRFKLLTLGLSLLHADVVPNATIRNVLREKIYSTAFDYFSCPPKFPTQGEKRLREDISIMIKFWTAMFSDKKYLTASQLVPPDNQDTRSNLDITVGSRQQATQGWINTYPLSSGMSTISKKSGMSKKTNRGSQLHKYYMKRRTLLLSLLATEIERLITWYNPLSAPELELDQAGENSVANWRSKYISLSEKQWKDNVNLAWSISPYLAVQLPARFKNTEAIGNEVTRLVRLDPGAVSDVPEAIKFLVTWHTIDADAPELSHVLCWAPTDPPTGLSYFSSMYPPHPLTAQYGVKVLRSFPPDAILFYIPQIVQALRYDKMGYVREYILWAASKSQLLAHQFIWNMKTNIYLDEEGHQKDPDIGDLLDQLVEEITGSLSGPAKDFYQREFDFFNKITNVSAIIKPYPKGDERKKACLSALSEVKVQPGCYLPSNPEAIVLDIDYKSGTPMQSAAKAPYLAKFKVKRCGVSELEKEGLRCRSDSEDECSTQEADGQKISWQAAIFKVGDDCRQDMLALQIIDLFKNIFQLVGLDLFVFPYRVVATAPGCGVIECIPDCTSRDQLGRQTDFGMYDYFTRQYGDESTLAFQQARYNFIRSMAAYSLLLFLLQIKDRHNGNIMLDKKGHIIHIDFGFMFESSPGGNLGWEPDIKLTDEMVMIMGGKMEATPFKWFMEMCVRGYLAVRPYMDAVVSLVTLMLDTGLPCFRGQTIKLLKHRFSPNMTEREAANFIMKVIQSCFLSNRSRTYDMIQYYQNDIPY
Phosphatidylinositol 4-kinase beta, sequence (Q9UBF8 whole entry): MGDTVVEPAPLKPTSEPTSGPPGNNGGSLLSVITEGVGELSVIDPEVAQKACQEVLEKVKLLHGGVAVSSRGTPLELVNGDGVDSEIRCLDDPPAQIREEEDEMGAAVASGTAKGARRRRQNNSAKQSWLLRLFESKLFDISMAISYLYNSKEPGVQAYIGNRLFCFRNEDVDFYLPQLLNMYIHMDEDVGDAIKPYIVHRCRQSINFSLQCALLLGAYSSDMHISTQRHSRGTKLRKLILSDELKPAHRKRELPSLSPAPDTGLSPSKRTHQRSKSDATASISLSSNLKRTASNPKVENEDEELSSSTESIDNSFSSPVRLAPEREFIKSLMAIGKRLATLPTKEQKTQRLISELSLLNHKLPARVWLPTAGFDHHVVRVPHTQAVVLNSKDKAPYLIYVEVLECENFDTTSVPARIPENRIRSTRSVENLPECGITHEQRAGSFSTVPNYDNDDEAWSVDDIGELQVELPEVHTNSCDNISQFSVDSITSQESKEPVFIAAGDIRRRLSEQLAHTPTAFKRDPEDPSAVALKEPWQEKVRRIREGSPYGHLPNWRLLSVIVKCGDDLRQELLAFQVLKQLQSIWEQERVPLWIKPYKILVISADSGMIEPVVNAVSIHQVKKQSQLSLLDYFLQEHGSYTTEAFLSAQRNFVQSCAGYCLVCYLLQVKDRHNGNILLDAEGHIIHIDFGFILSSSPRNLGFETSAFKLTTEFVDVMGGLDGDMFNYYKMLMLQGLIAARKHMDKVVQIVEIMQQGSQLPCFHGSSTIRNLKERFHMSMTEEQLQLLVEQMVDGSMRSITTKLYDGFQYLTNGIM

IC50 [1] [nM] | IC50 [2] [nM] | inhibition [3] | PPB (Plasma) | Activity [4] | GI50 (MCF7) [nM] | IC50 [5] [nM] | IC50 [7] [nM] | GI50 (SK-OV-3) [nM] | IC50 [8] [nM] | IC50 [9] [nM] | IC50 (Sphingosine kinase 2) [nM] | IC50 [11] [nM] | IC50 (Sphingosine kinase 1) [nM] | inhibition [12] | inhibition [13] | Structure (SMILES) | Activity (Mus musculus [6]) | Activity (Mus musculus [10])
> 1000 | 3020 | Active | Not Active | inactive | 54.7 | > 1000 | > 1000 | 77.6 | > 1000 | 240 | > 1000 | 166 | > 1000 |  |  | CC(C)=CC(=O)CCC(=O)N1CCN(Cc2cc3nc(-c4cccc5[nH]ncc45)nc(N4CCOCC4)c3s2)CC1 | Active | Active
 |  |  |  |  | 70.2 |  |  | 148 |  |  |  |  |  | inactive | Active | CS(=O)(=O)N1CCN(Cc2cc3nc(-c4cccc5[nH]ncc45)nc(N4CCOCC4)c3s2)CC1 [PICTILISIB] |  | 
